Data: ChEMBL document CHEMBL4699398, “The synthesis and biological evaluation of sanguinarine derivatives as anti-non-small cell lung cancer agents” (RSC Med Chem, 2020)
pIC50: −log10 of the molar value. Activity calls are given as the source filed them. No cut-off for these calls is given here.

Assays:
[1] = test system: A549; test: Induction of apoptosis in human A549 cells assessed as necrotic cells at 0.3 uM after 48 hrs by Annexin V-FITC/7-AAD staining based flow cytometric method (reference value: 0.70 %); format: functional
[2] = test system: NCI-H1975; test: Induction of cell cycle arrest in human H1975 cells assessed as accumulation in G0/G1 phase at 1 uM incubated for 24 hrs by […] propidium iodide staining based flow cytometry (reference value: 62.86 %); format: functional
[3] = test system: A549; test: Induction of apoptosis in human A549 cells assessed as early apoptotic cells at 3 uM after 48 hrs by Annexin V-FITC/7-AAD staining based flow cytometric method (reference value: 3.26 %); format: functional
[4] = test system: A549; test: Induction of cell cycle arrest in human A549 cells assessed as accumulation in G0/G1 phase at 1 uM incubated for 24 hrs by […] propidium iodide staining based flow cytometry (reference value: 63.11 %); format: functional
[5] = test system: NCI-H1975; test: Induction of cell cycle arrest in human H1975 cells assessed as accumulation in S phase at 3 uM incubated for 24 hrs by […] propidium iodide staining based flow cytometry (reference value: 14.13 %); format: functional
[6] = test system: NCI-H1975; test: Induction of apoptosis in human H1975 cells assessed as increase in ROS production incubated for 20 mins by DCFH-DA staining based flow cytometry analysis; format: functional, cell-based; settings: dose microM 0.3-3, time 20.0 min
Procedure, shortened: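 At 20 min after compound treatment, cells washed in PBS and loaded with 10 μM DCFH-DA in phenol red-free DMEM for 30 min at 37 °C in the dark; washed three times with PBS; DCF fluorescence of ROS-positive cells measured by flow cytometry with excitation at 488 nm.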

[7] = test system: A549; test: Induction of apoptosis in human A549 cells assessed as necrotic cells at 1 uM after 48 hrs by Annexin V-FITC/7-AAD staining based flow cytometric method (reference value: 0.70 %); format: functional
[8] = test system: NCI-H1975; test: Induction of apoptosis in human H1975 cells assessed as necrotic cells at 1 uM after 48 hrs by Annexin V-FITC/7-AAD staining based flow cytometric method (reference value: 0.85 %); format: functional
[9] = test system: A549; test: Induction of apoptosis in human A549 cells assessed as late apoptotic cells at 0.3 uM after 48 hrs by Annexin V-FITC/7-AAD staining based flow cytometric method (reference value: 2.94 %); format: functional
[10] = test system: NCI-H1975; test: Induction of apoptosis in human H1975 cells assessed as increase in cleaved caspase-9 level at 0.1 to 3 uM incubated for 24 hrs by Western blot analysis; format: functional, cell-based; settings: dose microM 0.1-3, time 24.0 hrs
Procedure, shortened: (§1)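 After treatment, cells harvested and lysed in RIPA buffer; equal protein loaded on 12% SDS-PAGE and transferred to PVDF; blocked in 5% milk 2 h at room temperature; primary antibodies (AKT, p-AKT, cleaved caspase-3, cleaved caspase-9, PARP; GAPDH loading control) overnight at 4 °C; HRP secondaries 2 h at room temperature; chemiluminescent detection.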

[11] = test system: NCI-H1975; test: Induction of apoptosis in human H1975 cells assessed as late apoptotic cells at 3 uM after 48 hrs by Annexin V-FITC/7-AAD staining based flow cytometric method (reference value: 4.63 %); format: functional
[12] = test system: A549; test: Induction of apoptosis in human A549 cells assessed as early apoptotic cells at 1 uM after 48 hrs by Annexin V-FITC/7-AAD staining based flow cytometric method (reference value: 3.26 %); format: functional
[13] = test system: NCI-H1975; test: Induction of apoptosis in human H1975 cells assessed as necrotic cells at 3 uM after 48 hrs by Annexin V-FITC/7-AAD staining based flow cytometric method (reference value: 0.85 %); format: functional
[14] = test system: NCI-H1975; test: Induction of apoptosis in human H1975 cells assessed as viable cells at 3 uM after 48 hrs by Annexin V-FITC/7-AAD staining based flow cytometric method (reference value: 88.02 %); format: functional; settings: read-out: Activity
[15] = test system: NCI-H1975; test: Induction of apoptosis in human H1975 cells assessed as viable cells at 1 uM after 48 hrs by Annexin V-FITC/7-AAD staining based flow cytometric method (reference value: 88.02 %); format: functional; settings: read-out: Activity
[16] = test system: A549; test: Induction of apoptosis in human A549 cells assessed as increase in cleaved caspase-3 level at 0.1 to 3 uM incubated for 24 hrs by Western blot analysis; format: functional, cell-based; settings: dose microM 0.1-3, time 24.0 hrs; procedure, shortened: as §1
[17] = test system: A549; test: Induction of cell cycle arrest in human A549 cells assessed as accumulation in S phase at 3 uM incubated for 24 hrs by […] propidium iodide staining based flow cytometry (reference value: 14.16 %); format: functional
[18] = test system: A549; test: Induction of apoptosis in human A549 cells assessed as increase in phosphorylated Akt level at 0.1 to 3 uM incubated for 24 hrs by Western blot analysis; format: functional, cell-based; settings: dose microM 0.1-3, time 24.0 hrs; procedure, shortened: as §1
[19] = test system: A549; test: Induction of cell cycle arrest in human A549 cells assessed as accumulation in G0/G1 phase at 3 uM incubated for 24 hrs by […] propidium iodide staining based flow cytometry (reference value: 63.11 %); format: functional
[20] = test system: A549; test: Induction of cell cycle arrest in human A549 cells assessed as accumulation in S phase at 1 uM incubated for 24 hrs by […] propidium iodide staining based flow cytometry (reference value: 14.16 %); format: functional
[21] = test system: NCI-H1975; test: Induction of apoptosis in human H1975 cells assessed as increase in phosphorylated Akt level at 0.1 to 3 uM incubated for 24 hrs by Western blot analysis; format: functional, cell-based; settings: dose microM 0.1-3, time 24.0 hrs; procedure, shortened: as §1
[22] = test system: A549; test: Induction of apoptosis in human A549 cells assessed as viable cells at 1 uM after 48 hrs by Annexin V-FITC/7-AAD staining based flow cytometric method (reference value: 93.10 %); format: functional; settings: read-out: Activity
[23] = test system: NCI-H1975; test: Induction of apoptosis in human H1975 cells assessed as early apoptotic cells at 0.3 uM after 48 hrs by Annexin V-FITC/7-AAD staining based flow cytometric method (reference value: 6.50 %); format: functional
[24] = test system: A549; test: Antiproliferative activity against human A549 cells assessed as inhibition of cell growth incubated for 72 hrs by CCK-8 assay; settings: A549, 72 h
[25] = test system: A549; test: Induction of apoptosis in human A549 cells assessed as late apoptotic cells at 1 uM after 48 hrs by Annexin V-FITC/7-AAD staining based flow cytometric method (reference value: 2.94 %); format: functional
[26] = test system: NCI-H1975; test: Induction of apoptosis in human H1975 cells assessed as increase in cleaved PARP level at 0.1 to 3 uM after 24 hrs by Western blot analysis; format: functional, cell-based; settings: dose microM 0.1-3, time 24.0 hrs; procedure, shortened: as §1
[27] = test system: A549; test: Induction of apoptosis in human A549 cells assessed as increase in Akt level at 0.1 to 3 uM incubated for 24 hrs by Western blot analysis; format: functional, cell-based; settings: dose microM 0.1-3, time 24.0 hrs; procedure, shortened: as §1
[28] = test system: A549; test: Induction of cell cycle arrest in human A549 cells assessed as accumulation in S phase at 0.3 uM incubated for 24 hrs by […] propidium iodide staining based flow cytometry (reference value: 14.16 %); format: functional
[29] = test system: NCI-H1975; test: Induction of apoptosis in human H1975 cells assessed as necrotic cells at 0.3 uM after 48 hrs by Annexin V-FITC/7-AAD staining based flow cytometric method (reference value: 0.85 %); format: functional
[30] = test system: A549; test: Induction of apoptosis in human A549 cells assessed as viable cells at 0.3 uM after 48 hrs by Annexin V-FITC/7-AAD staining based flow cytometric method (reference value: 93.10 %); format: functional; settings: read-out: Activity

`CN1c2c(ccc3cc4c(cc23)OCO4)-c2ccc3c(c2C1N1CCOCC1)OCO3` (stereo not given) gave an Activity [1] of 8.73%, an Activity [2] of 67.32% and an Activity [3] of 3.91%. For the same compound, the Activity [4] was 70.03%, the Activity [5] was 8.75% and the Activity [6] was “Dose-dependent effect”. For the same compound, the Activity [7] was 4.23%, the Activity [8] was 2.8% and the Activity [9] was 6.92%. For the same compound, the Activity [10] was “Active”, the Activity [11] was 90.5% and the Activity [12] was 8.03%. It also gave an Activity [13] of 4.59%, a viability at 3 µM [14] of 1.8% and a viability at 1 µM [15] of 67.4%. For the same compound, the Activity [16] was “Active”, the Activity [17] was 15.07% and the Activity [18] was “Active”. The Activity [19] was 71.21%, the Activity [20] was 15.64% and the Activity [21] was “Active”. For the same compound, the viability at 1 µM [22] was 78.3%, the Activity [23] was 10.94% and the pIC50 [24] was 5.75. For the same compound, the Activity [25] was 9.4%, the Activity [26] was “Active” and the Activity [27] was “Active”. For the same compound, the Activity [28] was 14.84%, the Activity [29] was 0.98% and the viability at 0.3 µM [30] was 79.4%.
